Test results: ChEMBL document CHEMBL3739289, “Discovery, synthesis and structure-activity analysis of symmetrical 2,7-disubstituted fluorenones as urea transporter inhibitors” (Medchemcomm, 2015)
The source made the active and inactive calls. The calls are words filed in the database; no cut-off is given here.

Tests used:
Urea transporter 1 = target: T1, Urea transporter 1 (Rattus norvegicus, UniProt P97689); test: Inhibition of UT-B in rat whole blood after 15 mins by RBC lysis assay; type: tissue-based
T1 sequence (P97689 whole entry): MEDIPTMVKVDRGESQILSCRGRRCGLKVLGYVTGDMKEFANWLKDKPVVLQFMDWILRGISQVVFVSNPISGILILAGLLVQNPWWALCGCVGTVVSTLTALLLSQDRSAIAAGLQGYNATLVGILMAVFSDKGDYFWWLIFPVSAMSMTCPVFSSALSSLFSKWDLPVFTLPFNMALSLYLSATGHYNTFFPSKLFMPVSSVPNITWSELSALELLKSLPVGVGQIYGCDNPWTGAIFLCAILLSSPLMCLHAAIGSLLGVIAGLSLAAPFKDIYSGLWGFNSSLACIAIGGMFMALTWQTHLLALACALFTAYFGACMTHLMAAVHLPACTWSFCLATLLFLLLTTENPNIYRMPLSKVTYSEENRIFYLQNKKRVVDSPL
In short: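 Whole rat blood diluted to ~1.5% hematocrit in PBS with 1.25 M acetamide. Erythrocytes exposed to compound for 15 min, then rapidly mixed with PBS. Lysis read as absorbance at 710 nm; % inhibition calculated relative to negative and positive controls.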

Urea transporter 2 = target: T2, Urea transporter 2 (Rattus norvegicus, UniProt Q62668); test: Inhibition of rat UT-A1 expressed in MDCK-UT-A1-AQP1-YFP cells after 15 mins by fluorescence assay; type: cell-based
T2 sequence (Q62668 whole entry): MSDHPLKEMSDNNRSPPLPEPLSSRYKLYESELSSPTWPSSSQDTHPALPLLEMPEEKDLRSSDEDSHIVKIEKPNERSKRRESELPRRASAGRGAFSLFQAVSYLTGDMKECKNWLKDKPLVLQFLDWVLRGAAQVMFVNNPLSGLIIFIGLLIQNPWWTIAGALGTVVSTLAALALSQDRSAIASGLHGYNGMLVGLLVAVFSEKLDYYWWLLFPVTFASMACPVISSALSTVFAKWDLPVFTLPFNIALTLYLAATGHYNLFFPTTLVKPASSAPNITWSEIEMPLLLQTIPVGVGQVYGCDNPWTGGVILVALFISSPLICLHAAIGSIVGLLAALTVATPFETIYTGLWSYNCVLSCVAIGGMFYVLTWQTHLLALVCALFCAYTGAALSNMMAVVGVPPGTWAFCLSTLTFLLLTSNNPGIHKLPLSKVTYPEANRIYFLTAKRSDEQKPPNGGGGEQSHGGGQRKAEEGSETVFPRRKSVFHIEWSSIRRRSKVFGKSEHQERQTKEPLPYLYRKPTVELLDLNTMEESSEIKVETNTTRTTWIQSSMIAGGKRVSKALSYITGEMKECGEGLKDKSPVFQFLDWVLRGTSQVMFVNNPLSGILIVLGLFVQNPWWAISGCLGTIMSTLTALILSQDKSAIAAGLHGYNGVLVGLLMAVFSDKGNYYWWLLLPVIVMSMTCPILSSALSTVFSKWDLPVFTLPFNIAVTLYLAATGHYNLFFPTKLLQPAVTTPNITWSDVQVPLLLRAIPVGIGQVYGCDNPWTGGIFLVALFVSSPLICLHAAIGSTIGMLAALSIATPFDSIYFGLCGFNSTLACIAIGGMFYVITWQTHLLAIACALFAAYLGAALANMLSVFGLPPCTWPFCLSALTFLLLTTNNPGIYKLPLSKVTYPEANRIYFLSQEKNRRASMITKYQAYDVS

[1] = Drug metabolism in rat liver microsomes assessed as cytochrome P450 monooxygenase-mediated oxidation by LC/MS analysis; type: ADME
In short: (§1)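 Compounds incubated with rat liver microsomes plus NADPH for up to 60 min. Parent loss and metabolite appearance followed by LC/MS.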

[2] = target: T3, Urea transporter 2 (Rattus norvegicus) (UniProt Q62668); test: Inhibition of rat UT-A1 expressed in MDCK-UT-A1-AQP1-YFP cells after 40 secs by fluorescence assay; type: cell-based
T3 sequence (whole entry): T2 sequence (Q62668 whole entry)

Liver microsome = test: Drug metabolism in rat liver microsomes assessed as [M+ H-16] formation by LC/MS analysis; type: ADME; settings: TDE = time-dependent effect
In short: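 Rat liver microsomes incubated with compound in presence of NADPH; disappearance of parent and appearance of metabolite followed by LC/MS over 60 min.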

[3] = target: T3, Urea transporter 2 (Rattus norvegicus); test: Reversible inhibition of rat UT-A1 expressed in MDCK-UT-A1-AQP1-YFP cells at IC50 measured 15 mins post compound washout by fluorescence assay; type: cell-based
[4] = Metabolic stability in rat liver microsomes assessed as compound remaining after 15 mins by RP-HPLC analysis in presence of NADPH; type: ADME; settings: read-out: Stability; in short: as §1
[5] = target: T3, Urea transporter 2 (Rattus norvegicus); test: Non competitive inhibition of rat UT-A1 expressed in MDCK-UT-A1-AQP1-YFP cells at IC50 after 15 mins by fluorescence assay in presence of urea; type: cell-based
[6] = Drug level in 1M NaOH treated with compound-18 assessed as compound formation; type: physicochemical

Structure (SMILES)	IC50 (Urea transporter 1)	IC50 (Urea transporter 2)	further results
CC(=O)Nc1ccc2c(c1)C(O)c1cc(NC(C)=O)ccc1-2	20 µM	> 50 µM	–
CC(C)C(=O)Nc1ccc2c(c1)C(=O)c1cc(NC(=O)C(C)C)ccc1-2	50 µM	18 µM	–
COCCOCC(=O)Nc1ccc2c(c1)C(=O)c1cc(NC(=O)COCCOC)ccc1-2	50 µM	> 50 µM	–
O=C(COCc1ccccc1)Nc1ccc2c(c1)C(=O)c1cc(NC(=O)COCc3ccccc3)ccc1-2	> 50 µM	> 50 µM	–
O=C(CO)Nc1ccc2c(c1)C(=O)c1cc(NC(=O)CO)ccc1-2	25 µM	20 µM	–
O=C(COCc1ccccc1)Nc1cccc(C(=O)c2cccc(NC(=O)COCc3ccccc3)c2)c1	> 50 µM	> 50 µM	–
O=C(CBr)Nc1ccc2c(c1)C(=O)c1cc(NC(=O)CBr)ccc1-2	10 µM	30 µM	–
CC(=O)Nc1ccc2c(c1)C(=O)c1cc(NC(C)=O)ccc1-2	1.5 µM	1 µM	Drug metabolism [1]: metabolite_notdetected; inhibition [2]: Active; Drug metabolism (Liver microsome): tde; inhibition [3]: Active; remaining at 0.25 h [4]: 60%; inhibition [5]: Active
CS(=O)(=O)Nc1cccc(C(=O)c2cccc(NS(C)(=O)=O)c2)c1	30 µM	> 50 µM	–
Nc1cccc(C(=O)c2cccc(N)c2)c1	> 50 µM	> 50 µM	–
CC(=O)Nc1ccc2c(c1)S(=O)(=O)c1cc(NC(C)=O)ccc1-2	2 µM	15 µM	Drug metabolism [1]: metabolite_notdetected; remaining at 0.25 h [4]: > 80%
O=C1c2cc(NC(=O)C(F)(F)F)ccc2-c2ccc(NC(=O)C(F)(F)F)cc21	7.5 µM	10 µM	–
CC(=O)Nc1ccc2c(c1)C(=NO)c1cc(NC(C)=O)ccc1-2	25 µM	12 µM	Drug metabolism [1]: metabolite_notdetected; remaining at 0.25 h [4]: > 80%
[N-]=[N+]=NCC(=O)Nc1ccc2c(c1)C(=O)c1cc(NC(=O)CN=[N+]=[N-])ccc1-2	30 µM	20 µM	–
O=C1c2cc([N+](=O)[O-])ccc2-c2ccc([N+](=O)[O-])cc21	> 50 µM	> 50 µM	–
CC(=O)Nc1cccc(C(=O)c2cccc(NC(C)=O)c2)c1	20 µM	18 µM	Drug metabolism [1]: metabolite_notdetected; remaining at 0.25 h [4]: > 80%
O=C(O)/C=C\C(=O)Nc1ccc2c(c1)C(=O)c1cc(NC(=O)/C=C\C(=O)O)ccc1-2	> 50 µM	30 µM	–
Nc1ccc2c(c1)C(=O)c1cc(N)ccc1-2	> 50 µM	> 50 µM	–
CCC(=O)Nc1ccc2c(c1)C(=O)c1cc(NC(=O)CC)ccc1-2	5 µM	15 µM	–
CCCC(=O)Nc1ccc2c(c1)C(=O)c1cc(NC(=O)CCC)ccc1-2	> 50 µM	> 50 µM	–
CC(=O)/N=C1\C=CC2=c3ccc(NC(C)=O)cc3=CC2=C1	–	–	Drug metabolism [6]: metabolite_detected
O=C1c2cc(N3CCCS3(=O)=O)ccc2-c2ccc(N3CCCS3(=O)=O)cc21	> 50 µM	> 50 µM	–
NC(=O)Nc1ccc2c(c1)C(=O)c1cc(NC(N)=O)ccc1-2	1.2 µM	2 µM	–
CS(=O)(=O)Nc1ccc2c(c1)C(=O)c1cc(NS(C)(=O)=O)ccc1-2	2.5 µM	1.5 µM	–
